Screens (PubChem)
GPR7 antagonist – GPR7 receptor antagonists, primary screen, cell-based, fluorescence, single concentration. 290,000 compounds, 1.1% hits. inhibition, % at 4.4 µM. AID 1861, 2009. GPR7-expressing cells, fluorescence antagonist assay; in the data active = inhibition above about 16%, passing the limit was not always enough;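 also: cells stimulated with the agonist NPW; 0% = agonist with vehicle and 100% = vehicle without agonist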
Target sequence (P48145 whole entry, looked up): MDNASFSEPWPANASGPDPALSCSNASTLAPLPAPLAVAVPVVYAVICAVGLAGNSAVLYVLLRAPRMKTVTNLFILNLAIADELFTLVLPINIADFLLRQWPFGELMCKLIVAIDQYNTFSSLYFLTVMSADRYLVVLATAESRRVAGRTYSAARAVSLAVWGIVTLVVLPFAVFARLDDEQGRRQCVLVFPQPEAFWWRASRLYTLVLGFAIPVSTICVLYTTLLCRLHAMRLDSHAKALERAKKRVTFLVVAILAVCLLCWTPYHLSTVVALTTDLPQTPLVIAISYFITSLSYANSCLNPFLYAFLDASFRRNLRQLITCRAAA
GalR3 antag – GalR3 antagonists in HEK293 cells, primary screen, cell-based, fluorescence readout. Galanin receptor type 3 (Homo sapiens), O60755. HEK293 GalR3-CNG cAMP membrane potential fluorescence; galR3 body fused to GalR1 C-terminus. inhibition, % at 3 µM. 360,000 compounds, 0.44% hits. AID 651719, 2012;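 active = inhibition above the screen-wide average plus 3 SD, cut at about 13% in these data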;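 also: forskolin and galanin both at EC90 stimulate the cells; cAMP rise reported by CNG channel membrane potential dye signal; 0% = forskolin plus galanin with DMSO and 100% = forskolin alone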
Target sequence (O60755 1-299 limits assumed): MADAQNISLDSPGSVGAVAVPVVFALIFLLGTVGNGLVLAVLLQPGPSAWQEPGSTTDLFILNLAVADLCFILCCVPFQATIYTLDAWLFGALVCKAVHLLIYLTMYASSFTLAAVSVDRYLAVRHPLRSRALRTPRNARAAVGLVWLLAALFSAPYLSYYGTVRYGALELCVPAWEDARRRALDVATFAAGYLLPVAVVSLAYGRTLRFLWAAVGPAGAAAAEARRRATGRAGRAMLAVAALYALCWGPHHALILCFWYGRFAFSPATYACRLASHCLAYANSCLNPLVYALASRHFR
CHO parental Ca – ATP-evoked calcium signal inhibitors, parental CHO, primary screen, counter-screen for OX1R antagonist project, cell-based, fluorescence, Fluo-8 calcium dye; parental CHO-K1, ATP-induced calcium, Fluo-8 fluorescence; inhibition, % at 5.6 µM; 330,000 compounds, 0.63% hits;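 active = inhibition above that plate's mean sample inhibition plus 3 SD, cut at about 26% in these data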;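 also: 0% = ATP-challenged DMSO wells and 100% = DMSO wells without ATP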
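test system = CHO parental line | reagent = ATP stimulus | measured by = intracellular calcium via Fluo-8 no-wash fluorescent dye | control set = ATP and no-ATP DMSO wells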
OX1R antag-1 – antagonists of human orexin 1 receptor (OX1R); OX1R-expressing cells, FRET antagonist read-out; inhibition, % at 6.6 µM; 330,000 compounds, 1.8% hits; in the data active = inhibition mostly above about 38%, no sharp cut-off; inactive = mostly below about 40%;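 also: 0% = agonist challenge alone and 100% = reference antagonist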
OX1R antag-2 – OX1R (HCRTR1) antagonists, primary screen, fluorescence, CHO/OX1R cells, Fluo-8 calcium, orexin A. Orexin/Hypocretin receptor type 1 (Homo sapiens), O43613. Fluo-8 calcium fluorescence. inhibition, % at 5 µM. 330,000 compounds, 0.43% hits. AID 434989, 2010;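 active = inhibition above its plate's threshold, mean inhibition of all tested compounds on the plate plus 3 SD, cut at about 37% in these data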;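 also: 0% = orexin A challenge wells and 100% = SB-334867-A antagonist wells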
GPR7 antag cf – GPR7 receptor antagonists, confirmation, cell-based, fluorescence, single concentration | shares compounds with GPR7 antagonist | GPR7-expressing cells, calcium fluorescence antagonist mode | inhibition, % at 4.4 µM | 2,400 compounds, 52% hits | AID 1952, 2009; in the data active = inhibition above about 24%;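 also: stimulated with the GPR7 agonist NPW; 0% = agonist plus vehicle and 100% = vehicle alone without agonist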
MCHR1 antag – MCHR1 antagonists in cells, counter-screen for GPR7 antagonist project, cell-based, fluorescence, human; AID 2148, 2009; inhibition, % at 4.4 µM; 2,400 compounds, 62% hits; shares compounds with GPR7 antagonist; MCHR1-expressing cells, fluorescence antagonist assay; in the data active = inhibition above about 22%;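 also: 0% = vehicle with agonist and 100% = vehicle without agonist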
Numbers without * were called inactive; · = no result shown. A selection: hits, their analogues and other compounds. The true share with any hit is near 3.1%.

SMILES	GPR7 antagonist	GalR3 antag	CHO parental Ca	OX1R antag-1	OX1R antag-2	GPR7 antag cf	MCHR1 antag
COc1ccc2[nH]c3c(c2c1)CCN1C(=O)N([C@@H](C)C(=O)NCc2ccccc2)C(=O)[C@]31C	8	-4	-26	16	-10	·	·
CCNCc1cc(Cl)c(OCc2ccccc2)c(OCC)c1	12	-14	-13	7	-4	·	·
CC1(C(=O)NS(=O)(=O)C2CC2)CCCN(C(=O)C2(c3ccc(Cl)cc3)CCCC2)C1 (configuration not stated)	·	-8	·	·	·	·	·
O=C(CSc1nc(O)cc(=O)n1C1CCCC1)Nc1cccc(Cl)c1Cl	28*	3	-5	9	3	15	7
C=CCS(=O)(=O)N1CCCC(Cc2ccccc2C)(C(=O)OCC)C1 (configuration not stated)	31*	-5	-11	23	-14	3	-1
Cc1cccc(N2C(=O)c3cccc4c(N5CCCCC5)c([N+](=O)[O-])cc(c34)C2=O)c1C	-8	2	-9	-1	-19	·	·
COC(=O)Cc1ccc(NC(=S)N2CCN(C)CC2)cc1	34*	4	-12	13	0	-6	13
COc1cc(N2CCCC2)c(OC)cc1/C=C1/NC(=S)NC1=O	32*	-10	32*	25	64*	41*	36*
O=S(=O)(Nc1ccc2cn[nH]c2c1)c1ccc(Cl)cc1	-2	·	-8	11	-1	·	·
CCOc1cc(/C=C2\NC(=O)NC2=O)ccc1OC(C)C(=O)O (configuration not stated)	32*	-9	-6	42*	-12	-16	-8
O=C1C2CCCN2C(=S)N1c1cc(Cl)ccc1Cl (configuration not stated)	·	-3	·	·	·	·	·
CCc1ccc(C2CC(c3ccccc3Cl)Nc3nc(N)nn32)cc1 (configuration not stated)	30*	4	-9	10	-3	42*	19
Cc1cc(O)cc(C)c1Cl	·	3	-7	12	-10	·	·
Nc1nc2c(-c3ccc([N+](=O)[O-])cc3)nnn2c2ccccc12	·	0	·	·	·	·	·
CCCCn1c(N)c(N(CC(C)C)C(=O)c2cccc(S(=O)(=O)N3CCCCCC3)c2)c(=O)[nH]c1=O	28*	-4	1	10	-6	-6	4
COc1ccc(CC(=O)NNC(=O)c2cc(Cl)ccc2OC)cc1	·	-3	·	·	·	·	·
Cc1ccsc1C(=O)NNC(=O)C1CCCCC1C(=O)O (configuration not stated)	23*	1	-7	16	-15	-7	7
Cc1ccc(C)c(C(O)c2ncc(-c3ccc(C(F)(F)F)cc3)[nH]2)c1 (configuration not stated)	·	-8	·	·	·	·	·
O=C(NCCc1ccccc1)C1Cc2c(-c3ccccc3)ccnc2O1 (configuration not stated)	·	-6	·	·	·	·	·
C=CCCC1CN(Cc2ccc(OC)cc2)S(=O)(=O)c2c(NCc3cc(OC)c(OC)c(OC)c3)cccc2O1 (configuration not stated)	·	-6	·	·	·	·	·
CC(SCc1ccc(C(=O)O)o1)c1ccc(C(=O)O)o1 (configuration not stated)	4	-1	0	1	-5	·	·
COc1ccc(CC2(CO)CCN(Cc3nc(C(C)C)cs3)CC2)cc1	25*	-2	-30	18	-28	8	40*
CC1(c2ccc(OC(F)F)cc2)NC(=O)N(CC(=O)Nc2ccc(F)cc2)C1=O (configuration not stated)	43*	-10	15	10	23	54*	48*
O=C(O)CP(=O)(c1ccccc1)c1ccccc1	-5	-3	-2	19	-21	·	·
COC(=O)C1=C(C)N(Cc2ccc(Br)cc2)C(=S)NC1c1ccccc1 (configuration not stated)	·	-7	·	·	·	·	·
SMILES	GPR7 antagonist	GalR3 antag	CHO parental Ca	OX1R antag-1	OX1R antag-2	GPR7 antag cf	MCHR1 antag
O=[N+]([O-])c1cc(Br)c2c(c1)CCN2	·	1	·	·	·	·	·
O=C(COc1ccc([N+](=O)[O-])cc1)NCCC1=CCCCC1	29*	-12	-8	12	-27	31*	16
COCC(=O)N1CCC2CC1c1cc(Cl)ccc12 (configuration not stated)	·	-6	·	·	·	·	·
O=C(Nc1cccc(Cl)c1)c1cc(S(=O)(=O)NCCc2ccc(Cl)cc2)ccc1F	21*	-5	-7	7	-1	-8	43*
COC(=O)C1=C(C)N(Cc2ccc(F)cc2)C(=S)NC1c1ccc(F)cc1 (configuration not stated)	·	-7	·	·	·	·	·
COc1ccccc1N1CC(C(=O)OCC(=O)c2c(N)n(C)c(=O)n(C)c2=O)CC1=O (configuration not stated)	·	-7	·	·	·	·	·
O=S(=O)(NCc1csc(-c2cccnc2)n1)c1cccs1	3	·	-11	28	-6	·	·
Cc1ccc(NS(=O)(=O)c2ccc(C(=O)NCC(c3ccco3)N(C)C)cc2)cc1 (configuration not stated)	34*	-2	-2	-11	6	52*	43*
CC1Cc2ccccc2N1C(=O)CNCCCN(C)C (configuration not stated)	-4	-2	2	17	-6	·	·
CN(C)CCCN(C(=O)C1=COCCO1)c1nc2ccc(Br)cc2s1	36*	-7	-10	15	-17	55*	64*
Cc1nc(C)c(-c2ccc(SCC(=O)Nc3cccc(Cl)c3)nn2)s1	33*	0	-1	39	-11	48*	67*
CCc1ccc(NC(=O)CSc2ccc(-c3sc(C)nc3C)nn2)cc1	31*	-2	-12	7	-25	41*	76*
O=C(O)c1ccc2c(c1)C(=O)N(c1nccs1)C2=O	-6	-6	-8	10	-3	·	·
CN(Cc1ccc(N(C)C)cc1)C(=O)c1cc2ccccc2o1	41*	-9	6	21	7	10	26*
O=C(Nc1ccccc1N1CCN(C(=O)c2ccccc2)CC1)c1ccc(Cl)cc1	4	-9	-29	12	-34	·	·
